Results gathered from unrelated publications.
Compare with care: the assays were run in different laboratories.
Target: Glycogen synthase kinase-3 alpha (GSK3A, Homo sapiens, UniProt P49840)

| Compound | test | conditions | quantity | result |
| --- | --- | --- | --- | --- |
| Cc1cc(O)c(-c2ccc([C@@H](C)CN(C)C)cc2)c2c1[nH]c(=O)c1sccc12 | enzyme activity, inhibitor | 0.1 µM | inhibition | -5.76% |
| CC(=O)ON=C1C=CC(=C(C#N)c2ccccc2)C=C1 | enzyme activity, inhibitor, ADP detection | 20 µM | activity vs control | 94% |
| C1=C/COCc2cc(ccc2OCCN2CCCC2)Nc2nccc(n2)-c2cccc(c2)COC/1 | binding | 0.1 µM | remaining binding | 100% |
| COc1ccc2oc(-c3ccc4nc(N)oc4c3)c/c(=N\c3ccccc3NC(=O)CCN)c2c1 | binding | 1 µM | remaining binding | 94% |
| CO[C@@H]1[C@H](N(C)C(=O)c2ccccc2)C[C@H]2O[C@]1(C)n1c3ccccc3c3c4c(c5c6ccccc6n2c5c31)C(=O)NC4 | enzyme activity, inhibitor | 1 µM | inhibition | 14% |
| C[C@H]1CC[C@H](n2c3cnccc3c3cnc(Nc4ccc5c(n4)CCN(C(=O)CO)C5)nc32)CC1 | cell-free assay | 1 µM | remaining signal | 35% |
| C=CC(=O)N1CCC([C@@H]2CCNc3c(C(N)=O)c(-c4ccc(Oc5ccccc5)cc4)nn32)CC1 | enzyme activity, inhibitor | 1 µM | inhibition | 2% |
| Cc1ccc(NC(=O)c2ccnc(C(F)(F)F)c2)cc1-c1cc(OCCO)nc(N2CCOCC2)c1 | binding | 1 µM | remaining binding | 100% |
| CCCCC(=O)Nc1ccc(-c2ccc3ncn(CCC)c(=O)c3c2)cn1 | binding, competition with immobilised ligand | 0.5 µM | remaining binding | 94% |
